# Assay outcomes from PubChem BioAssay.
# SENP8 block-1: SENP8 protease inhibitors, primary screen, biochemical, luminescence. inhibition, % at 10 µM. purified SENP8, Z-RLRGG-aminoluciferin cleavage. Sentrin-specific protease 8 (Homo sapiens), Q96LD8. hit rate 1.2% among 330,000; in the data active = inhibition above about 50%
# SENP1 FRET inh: human SENP1 catalytic domain inhibitors, primary screen, biochemical, FRET, uHTS; Sentrin-specific protease 1 (Homo sapiens), Q9P0U3; recombinant SENP1 catalytic domain, CyPet-SUMO1-YPet FRET cleavage; inhibition, % at 10 µM; hit rate 0.21% among 360,000; AID 624204, 2012;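 active = inhibition at least 30% at 10 µM, raw YFP signal under a set limit, fluorescence ratio 0.5 to 1.5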;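 also: 0% = enzyme with DMSO and 100% = no enzyme wells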
# Target sequence (Q9P0U3 419-644 limits assumed): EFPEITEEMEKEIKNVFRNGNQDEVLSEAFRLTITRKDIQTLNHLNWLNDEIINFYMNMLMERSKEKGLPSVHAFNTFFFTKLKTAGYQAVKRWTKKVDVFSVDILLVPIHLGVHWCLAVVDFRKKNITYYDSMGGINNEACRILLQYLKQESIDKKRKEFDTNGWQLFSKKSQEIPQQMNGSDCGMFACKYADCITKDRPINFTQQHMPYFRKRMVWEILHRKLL
#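 system = hSENP1 catalytic domain, recombinant | reagent = SFCypet-SUMO1-SFYpet substrate at 25 nM | doses = one dose per compound, 10 µM, 0.5% DMSO | incubation = enzyme reaction for 50 min at room temperature, dark | measured by = FRET, CFP and YFP emission | controls = no-enzyme low, enzyme-DMSO high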
# SENP7 block: SENP7 protease inhibitors, primary screen, biochemical, luminescence, uHTS | AID 434973, 2010 | hit rate 1.5% among 330,000 | inhibition, % at 5 µM | recombinant SENP7, Z-RLRGG-aminoluciferin luminescence, 40 min;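 active = inhibition above about 50% at the single test dose, limit read from the data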;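 also: plate controls were DMSO with enzyme for no effect and no enzyme buffer wells for full effect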
# Target sequence (Q9BQF6 706-1050 limits assumed): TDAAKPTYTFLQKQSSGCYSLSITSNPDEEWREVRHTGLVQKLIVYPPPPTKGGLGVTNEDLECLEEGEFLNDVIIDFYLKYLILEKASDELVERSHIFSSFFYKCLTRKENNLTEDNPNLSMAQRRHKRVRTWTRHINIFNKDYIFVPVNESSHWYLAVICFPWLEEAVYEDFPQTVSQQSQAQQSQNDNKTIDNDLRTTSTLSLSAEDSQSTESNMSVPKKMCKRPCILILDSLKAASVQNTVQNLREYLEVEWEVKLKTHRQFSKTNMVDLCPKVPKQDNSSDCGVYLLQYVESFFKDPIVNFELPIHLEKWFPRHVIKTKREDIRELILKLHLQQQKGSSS
# SENP8 block-2: human SENP8 protease inhibitors, primary screen, biochemical, fluorescence, Nedd8 protein substrate, uHTS | Sentrin-specific protease 8 (Homo sapiens), Q96LD8 | recombinant SENP8 | inhibition, % at 20 µM | hit rate 0.64% among 360,000 | AID 602440, 2012; in the data active = inhibition mostly above about 40%, no sharp cut-off; inactive = mostly below about 27%
# SENP6 block: SENP6 protease inhibitors, primary screen, biochemical, luminescence, uHTS; hit rate 1.8% among 330,000; Recombinant SENP6 catalytic domain, aminoluciferin luminescence; Sentrin-specific protease 6 (Homo sapiens), Q9GZR1; inhibition, % at 10 µM;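 active = inhibition above about 50% at the single tested dose, limit read from the data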;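 also: plate controls were DMSO wells with enzyme for no effect and DMSO wells lacking enzyme for full effect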
# SENP8 conf: SENP8 protease inhibitors, retest, confirmation, biochemical, luminescence, single concentration; shares compounds with SENP7 block; Recombinant SENP8, Z-RLRGG-aminoluciferin luminescence, 60 min; inhibition, % at 12.5 µM; hit rate 40% among 6,200;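 active = mean inhibition across replicates above about 50%, limit read from the data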
# SENP6 confirm: SENP6 protease inhibitors, confirmation, biochemical, luminescence, single concentration; inhibition, % at 12.5 µM; recombinant SENP6, Z-RLRGG-aminoluciferin luminescence; AID 488915, 2010; hit rate 58% among 6,200; shares compounds with SENP7 block
# SENP7 conf: SENP7 protease inhibitors, retest, confirmation, biochemical, luminescence, single concentration; shares compounds with SENP7 block; recombinant SENP7, Z-RLRGG-aminoluciferin luminescence, 40 min; inhibition, % at 12.5 µM; hit rate 69% among 6,200
# Casp3 select: caspase-3 protease inhibitors, confirmation, selectivity assay for SENP inhibitor project, biochemical, single concentration. purified caspase-3, Z-DEVD-aminoluciferin luminescence, 60 min. inhibition, % at 12.5 µM. hit rate 60% among 6,200. shares compounds with SENP7 block. AID 488918, 2010;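 active = mean inhibition above about 50%, limit read from the data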;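 also: plate controls were enzyme with DMSO for no effect and wells without caspase-3 for full effect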
# Luc interf: counter-screen for SENP inhibitors: luminescence interference; shares compounds with SENP7 block; Pre-incubated SENP8/Z-RLRGG-aminoluciferin, luciferase luminescence interference; inhibition, % at 12.5 µM; hit rate 39% among 6,200;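 active = mean inhibition above about 50% when retested at one dose, limit read from the data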;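 also: plate controls were DMSO wells with completed reaction for no effect and substrate without enzyme for full effect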
# Active calls of the source: *; i = inactive; . = no result shown. Shown are actives, neighbours in structure and some others; about 2.5% of the full set was active somewhere.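 The calls were made as follows, unless noted: active = mean inhibition above about 50% in the one-dose retest (limit read from the data); inactive = the rest.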
SMILES,SENP8 block-1,SENP1 FRET inh,SENP7 block,SENP8 block-2,SENP6 block,SENP8 conf,SENP6 confirm,SENP7 conf,Casp3 select,Luc interf
COC(=O)c1sccc1N/N=C/c1cccc(Oc2ccccc2)c1,94.9*,0.0,96.9*,-98.7,63.1*,30.4,53.2*,34.3,94.2*,9.0
COCCSc1nnc(NC(=O)c2ccco2)s1,-7.6,1.5,92.4*,-14.8,-13.8,-2.3,-2.8,-3.3,19.1,4.0
CN(C)CCC1(C2=CCCC2)CC/C(=C/c2ccc(Cl)cc2)C1=O (stereo not given),.,-0.8,.,13.9,.,.,.,.,.,.
Cc1ccc(NC(=O)C(=O)c2ccc(C)cc2)cc1,54.4*,0.2,62.2*,9.3,65.0*,59.1*,58.7*,86.6*,59.5*,34.8
CNc1ccccc1C(=O)OCC(=O)N1CCc2ccccc2C1,.,-5.0,.,i,.,.,.,.,.,.
CC(=O)c1sc(Nc2nc3ccc(F)cc3s2)nc1C,53.2*,-19.8,30.2,-307.1,80.9*,11.5,71.5*,90.4*,47.5,13.2
O=C(O)c1ccc(-c2nc(-c3ccccc3Cl)cs2)cc1,95.5*,0.6,94.3*,-30.1,97.5*,98.1*,98.9*,102.3*,97.2*,93.4*
C=CCn1c(N)c(C(=O)OC(C)(C)C)c2nc3ccccc3nc21,8.0,-81.5,2.3,-472.9,28.3,.,.,.,.,.
CCCCN(C(=O)c1ccc(Br)o1)C1CCS(=O)(=O)C1 (stereo not given),-6.4,1.0,-6.1,4.4,-16.4,.,.,.,.,.
CCOC(=O)c1cnc(Nc2nc3ccccc3o2)nc1C,79.6*,1.1,95.1*,-0.5,83.8*,74.5*,75.2*,98.8*,92.7*,33.9
Cc1nc(C)c(C(=O)OCC(=O)NCc2ccccc2)s1,9.6,-0.1,-9.0,13.7,14.8,.,.,.,.,.
CCN(CC)c1ccc(C(=C2C=CC(=[N+](CC)CC)C=C2)c2ccc(S(=O)(=O)O)cc2S(=O)(=O)[O-])cc1,.,-17.1,.,-2.1,.,.,.,.,.,.
O=Nc1[nH]c(=O)c(/C=C(\O)c2ccccc2)nc1NO,44.1,-2.4,58.0*,26.3,56.1*,68.5*,63.8*,85.9*,93.2*,70.1*
O=C1c2ccccc2C(=O)N1CCN1CCOCC1,-4.5,1.4,8.9,5.7,-20.4,.,.,.,.,.
O=C(/C=C/c1c(F)cccc1Cl)Nc1ccncc1,32.6,0.9,61.9*,7.3,65.0*,-4.9,1.0,44.5,17.0,26.6
CCOc1ccc(/C=N/NC(=O)c2ccoc2C)cc1OC,64.2*,1.4,75.0*,6.4,81.1*,81.9*,80.3*,93.3*,92.6*,79.7*
Cc1nccc(-c2cc(-c3ccc(Cl)cc3Cl)no2)n1,83.5*,1.5,88.5*,-0.5,89.0*,73.2*,77.1*,94.4*,84.3*,20.0
Cc1ccc(CSc2ccc(-c3cccs3)nn2)cc1,7.8,0.1,69.0*,15.7,25.3,11.6,11.8,6.5,12.9,5.7
O=C(NCCCc1ccccc1)c1cc(COc2ccc(F)cc2Cl)on1,8.8,-0.9,-2.3,-3.2,0.6,.,.,.,.,.
CCc1ccc(CCC(=O)Nc2nccs2)o1,0.1,-0.8,2.7,7.1,4.0,.,.,.,.,.
COc1cc(C2C(C#N)=C(N)N(c3ccc(F)cc3)C3=C2S(=O)(=O)CC3)ccc1O (stereo not given),7.5,-8.9,-4.7,-367.7,-11.1,.,.,.,.,.
O=C(Nc1cccnc1)c1cc2c(ccc3ccccc32)o1,61.5*,3.6,82.1*,-18.4,66.9*,10.6,55.8*,55.6*,62.2*,5.7
O=C(Nc1nccs1)c1ccc(CSc2ccccc2)o1,-12.4,-2.3,0.9,-5.2,-7.5,.,.,.,.,.
Cc1nc(Nc2ccccc2)sc1-c1ccccc1,82.5*,2.6,89.6*,-110.5,90.1*,93.9*,93.8*,99.7*,70.7*,37.7
COC(=O)c1ccc(/C(O)=C(\C#N)c2nc3ccccc3s2)cc1,87.6*,-3.8,-10.9,6.3,90.9*,10.9,37.8,23.1,25.8,1.6
SMILES,SENP8 block-1,SENP1 FRET inh,SENP7 block,SENP8 block-2,SENP6 block,SENP8 conf,SENP6 confirm,SENP7 conf,Casp3 select,Luc interf
CCCn1c(SCC(=O)N(C)C2CCCCC2)n[nH]c1=O,.,0.8,.,4.9,.,.,.,.,.,.
COc1ccc(C2CC=C(C(C)=O)CN2S(=O)(=O)c2ccccc2)cc1 (stereo not given),.,0.4,.,2.9,.,.,.,.,.,.
O=C(Nc1ccc2c(c1)CCC2)c1ccc(Br)o1,78.6*,0.3,89.3*,23.8,89.9*,88.4*,87.1*,99.4*,85.6*,87.4*
CCCC(=O)Nc1cnc(NC(=O)c2cccc(F)c2)cc1C,53.0*,1.9,79.0*,16.5,82.4*,77.6*,74.9*,94.3*,92.4*,75.3*
Cc1ccc(C(=O)N=c2sccn2C)cc1S(=O)(=O)N1CCOCC1,-5.8,-0.1,8.8,-181.7,1.8,.,.,.,.,.
COc1cc(-c2nc(-c3ccc(Br)o3)no2)cc(OC)c1OC,3.0,1.1,-9.0,6.6,-1.4,.,.,.,.,.
COc1ccc(NC(=O)COC(=O)CNC(=O)C2CCCCC2)cc1OC,2.1,0.2,4.9,13.4,-2.3,.,.,.,.,.
CCC1CC(C(=O)O)CC(=O)N1 (stereo not given),.,0.0,.,-19.2,.,.,.,.,.,.
Cc1ccc2cc(C(c3nnnn3CC3CCCO3)N3CCc4ccccc4C3)c(=O)[nH]c2c1 (stereo not given),74.0*,-57.1,86.3*,-49.7,6.8,6.9,10.0,0.3,-2.8,-2.8
CC(Nc1ccc2ccccc2c1)C(=O)N/N=C/c1ccncc1 (stereo not given),47.7,9.5,31.5,18.4,56.2*,-22.7,-17.1,-5.6,-6.4,-5.6
COc1ccc(C2/C(=C(/O)c3ccc(Br)cc3)C(=O)C(=O)N2C)cc1OC (stereo not given),-4.8,2.2,58.0*,12.2,6.5,4.5,5.3,0.4,-0.2,1.3
